Source: ChEMBL document CHEMBL1134486, “Synthesis and biological evaluation of purine-containing butenolides” (J Med Chem, 2001)

Biological target: T1, Adenosine deaminase (Bos taurus) (UniProt P56658)
T1 sequence (whole entry): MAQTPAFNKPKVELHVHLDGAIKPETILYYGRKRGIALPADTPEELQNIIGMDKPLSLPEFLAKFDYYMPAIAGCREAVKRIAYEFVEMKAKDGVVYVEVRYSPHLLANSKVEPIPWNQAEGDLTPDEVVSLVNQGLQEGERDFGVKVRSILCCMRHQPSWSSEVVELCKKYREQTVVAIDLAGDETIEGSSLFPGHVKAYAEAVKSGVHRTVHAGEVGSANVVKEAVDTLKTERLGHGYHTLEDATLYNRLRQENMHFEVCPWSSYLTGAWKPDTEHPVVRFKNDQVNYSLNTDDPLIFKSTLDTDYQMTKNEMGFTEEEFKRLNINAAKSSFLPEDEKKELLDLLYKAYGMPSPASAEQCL
Test: Relative Vmax value of the compound
How it was run: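 Deamination rates followed with calf mucosal ADA (EC 3.5.4.4) in buffer solutions; Km and Vmax relative to adenosine as substrate; inhibition (Ki) assessed with adenosine as substrate.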

Relative Vmax: 1
Compound: Nc1ncnc2c1ncn2[C@@H]1O[C@H](CO)[C@@H](O)[C@H]1O
